Source: ChEMBL document CHEMBL1146380, “Synthesis, antimicrobial activity, and QSAR studies of furan-3-carboxamides” (2007)
Values after ≈ are worked out from the molar mass of the structure shown. Active and inactive are the calls of the source. No cut-off for these calls is given here.

What was measured:
Candida albicans = assay: Antimicrobial activity against Candida albicans ATCC 44373 by broth microdilution method; assay type: functional
How it was run: (§1)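 Yeasts grown on potato dextrose agar. Inoculum was standardized by McFarland turbidity as for bacteria, into RPMI 1640 broth (M27-A2). DMSO-dissolved compound was tested in twofold dilutions from 320 to 1.25 at 35 °C for 24 h, in duplicate. MIC was the lowest concentration completely inhibiting visible growth. Fungicidal concentration was read by subculturing 20 µL from clear wells on Sabouraud dextrose agar at 35 °C.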

Candida dubliniensis = assay: Antimicrobial activity against Candida dubliniensis CBS 7987 by broth microdilution method; assay type: functional; how it was run: as §1
Nakaseomyces glabratus = assay: Antimicrobial activity against Candida glabrata […] by broth microdilution method; assay type: functional; how it was run: as §1
[1] = tested on: Cryptococcus deneoformans; assay: Antimicrobial activity against Cryptococcus neoformans var.neoformans serotype D ATCC 28952 by broth microdilution method; assay type: functional
How it was run: (§2)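 Organism grown on potato dextrose agar, with turbidity-standardized inoculum in RPMI 1640 broth (M27-A2). DMSO-dissolved compound was tested in twofold dilutions from 320 to 1.25 at 35 °C, incubated up to 72 h, in duplicate. MIC was the lowest concentration with no visible growth. Cidal concentration was read by subculturing 20 µL from clear wells on Sabouraud dextrose agar, incubated for the same period.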

Saccharomyces cerevisiae = assay: Antimicrobial activity against Saccharomyces cerevisiae ATCC 2601 by broth microdilution method; assay type: functional; how it was run: as §2
Staphylococcus aureus = assay: Antimicrobial activity against Staphylococcus aureus ATCC 25923 by broth microdilution method; assay type: functional
How it was run: (§3)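 Bacteria grown overnight on Mueller–Hinton agar. Colonies were suspended in saline to McFarland turbidity (about 10^8 cfu/mL), diluted 1:100 in saline, then 1:20 in Mueller–Hinton broth, giving 5 · 10^4 cfu/mL per well. DMSO-dissolved compound was tested in twofold dilutions from 320 to 1.25 at 35 °C for 24 h. MIC was the lowest concentration with no visible turbidity (M7-A4). Bactericidal concentration was read by subculturing clear wells on Mueller–Hinton agar.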

Klebsiella pneumoniae = assay: Antimicrobial activity against Klebsiella pneumoniae ATCC 1003 by broth microdilution method; assay type: functional; how it was run: as §3
Escherichia coli = assay: Antimicrobial activity against Escherichia coli ATCC 25922 by broth microdilution method; assay type: functional; how it was run: as §3
[2] = (§4) Antimicrobial activity against Salmonella setubal ATCC 19196 by broth microdilution method; assay type: functional, Salmonella enterica subsp. enterica serovar Setubal; conditions: Salmonella enterica; how it was run: as §3
[3] = tested on: Salmonella enterica subsp. enterica serovar Setubal; assay: as §4; assay type: functional; how it was run: as §3
Prototheca zopfii = assay: Antimicrobial activity against Prototheca zopfii by broth microdilution method; assay type: functional; how it was run: as §2
Pseudomonas aeruginosa = assay: Antimicrobial activity against Pseudomonas aeruginosa ATCC 27853 by broth microdilution method; assay type: functional; how it was run: as §3
Rhizopus arrhizus = assay: Antimicrobial activity against Rhizopus oryzae isolate by broth microdilution method; assay type: functional
Sporothrix schenckii = assay: Antimicrobial activity against Sporothrix schenckii ATCC 1146 by broth microdilution method; assay type: functional
Fusarium solani = assay: Antimicrobial activity against Fusarium solani isolate by broth microdilution method; assay type: functional
Aspergillus fumigatus = assay: Antimicrobial activity against Aspergillus fumigatus isolate by broth microdilution method; assay type: functional
Aspergillus flavus = assay: Antimicrobial activity against Aspergillus flavus isolate by broth microdilution method; assay type: functional
Aspergillus niger = assay: Antimicrobial activity against Aspergillus niger isolate by broth microdilution method; assay type: functional
Aspergillus terreus = assay: Antimicrobial activity against Aspergillus terreus isolate by broth microdilution method; assay type: functional
Scedosporium boydii = assay: Antimicrobial activity against Pseudallescheria boydii isolate by broth microdilution method; assay type: functional

Q: With `O=C(NNc1ccccc1)c1ccoc1` as the compound, how does the MFC (Candida albicans) read?
A: 320 µg/mL (≈ 1580 µM)

Q: And the MIC (Candida albicans)?
A: 320 µg/mL (≈ 1580 µM)

Q: What about the MFC (Candida dubliniensis) of the same compound?
A: 320 µg/mL (≈ 1580 µM)

Q: And the MIC (Candida dubliniensis)?
A: 320 µg/mL (≈ 1580 µM)

Q: And the Activity (Nakaseomyces glabratus)?
A: inactive

Q: And the MIC (Nakaseomyces glabratus)?
A: 320 µg/mL (≈ 1580 µM)

Q: And the MFC [1]?
A: 160 µg/mL (≈ 791 µM)

Q: And the MIC [1]?
A: 160 µg/mL (≈ 791 µM)

Q: And the MFC (Saccharomyces cerevisiae)?
A: 320 µg/mL (≈ 1580 µM)

Q: What about the MIC (Saccharomyces cerevisiae) of the same compound?
A: 320 µg/mL (≈ 1580 µM)

Q: And the Activity (Staphylococcus aureus)?
A: inactive

Q: What about the MIC (Staphylococcus aureus) of the same compound?
A: 320 µg/mL (≈ 1580 µM)

Q: And the Activity (Klebsiella pneumoniae)?
A: inactive

Q: And the MIC (Klebsiella pneumoniae)?
A: 320 µg/mL (≈ 1580 µM)

Q: And the Activity (Escherichia coli)?
A: inactive

Q: What about the MIC (Escherichia coli) of the same compound?
A: 320 µg/mL (≈ 1580 µM)

Q: What about the MIC [2] of the same compound?
A: 320 µg/mL (≈ 1580 µM)

Q: What about the Activity [3] of the same compound?
A: inactive

Q: And the MFC (Prototheca zopfii)?
A: 320 µg/mL (≈ 1580 µM)

Q: What about the MIC (Prototheca zopfii) of the same compound?
A: 160 µg/mL (≈ 791 µM)

Q: What about the Activity (Pseudomonas aeruginosa) of the same compound?
A: inactive

Q: What about the MIC (Pseudomonas aeruginosa) of the same compound?
A: 320 µg/mL (≈ 1580 µM)

Q: And the MFC (Rhizopus arrhizus)?
A: 320 µg/mL (≈ 1580 µM)

Q: And the MIC (Rhizopus arrhizus)?
A: 320 µg/mL (≈ 1580 µM)

Q: And the MFC (Sporothrix schenckii)?
A: 320 µg/mL (≈ 1580 µM)

Q: And the MIC (Sporothrix schenckii)?
A: 10 µg/mL (≈ 49.5 µM)

Q: And the MFC (Fusarium solani)?
A: 2.5 µg/mL (≈ 12.4 µM)

Q: And the MIC (Fusarium solani)?
A: 2.5 µg/mL (≈ 12.4 µM)

Q: And the MFC (Aspergillus fumigatus)?
A: 20 µg/mL (≈ 98.9 µM)

Q: What about the MIC (Aspergillus fumigatus) of the same compound?
A: 20 µg/mL (≈ 98.9 µM)

Q: What about the MFC (Aspergillus flavus) of the same compound?
A: 20 µg/mL (≈ 98.9 µM)

Q: What about the MIC (Aspergillus flavus) of the same compound?
A: 10 µg/mL (≈ 49.5 µM)

Q: And the MFC (Aspergillus niger)?
A: 40 µg/mL (≈ 198 µM)

Q: What about the MIC (Aspergillus niger) of the same compound?
A: 20 µg/mL (≈ 98.9 µM)

Q: And the MFC (Aspergillus terreus)?
A: 40 µg/mL (≈ 198 µM)

Q: And the MIC (Aspergillus terreus)?
A: 40 µg/mL (≈ 198 µM)

Q: What about the MFC (Scedosporium boydii) of the same compound?
A: 320 µg/mL (≈ 1580 µM)

Q: And the MIC (Scedosporium boydii)?
A: 10 µg/mL (≈ 49.5 µM)

Q: What does the source list for `O=C(NCc1cccnc1)c1ccoc1`?
A: Activity (Candida albicans): inactive; Activity (Candida dubliniensis): inactive; MIC (Candida dubliniensis): 320 µg/mL (≈ 1580 µM); Activity (Nakaseomyces glabratus): inactive; MFC [1]: 320 µg/mL (≈ 1580 µM); MIC [1]: 160 µg/mL (≈ 791 µM); MFC (Saccharomyces cerevisiae): 320 µg/mL (≈ 1580 µM); MIC (Saccharomyces cerevisiae): 320 µg/mL (≈ 1580 µM); Activity (Staphylococcus aureus): inactive; MIC (Staphylococcus aureus): 320 µg/mL (≈ 1580 µM); Activity (Klebsiella pneumoniae): inactive; MIC (Klebsiella pneumoniae): 320 µg/mL (≈ 1580 µM); Activity (Escherichia coli): inactive; MIC (Escherichia coli): 320 µg/mL (≈ 1580 µM); MIC [2]: 320 µg/mL (≈ 1580 µM); Activity [3]: inactive; MFC (Prototheca zopfii): 160 µg/mL (≈ 791 µM); MIC (Prototheca zopfii): 160 µg/mL (≈ 791 µM); Activity (Pseudomonas aeruginosa): inactive; MIC (Pseudomonas aeruginosa): 320 µg/mL (≈ 1580 µM); MFC (Rhizopus arrhizus): 320 µg/mL (≈ 1580 µM); MIC (Rhizopus arrhizus): 320 µg/mL (≈ 1580 µM); MFC (Sporothrix schenckii): 320 µg/mL (≈ 1580 µM); MIC (Sporothrix schenckii): 320 µg/mL (≈ 1580 µM); Activity (Fusarium solani): inactive; MIC (Fusarium solani): 320 µg/mL (≈ 1580 µM); MFC (Aspergillus fumigatus): 320 µg/mL (≈ 1580 µM); MIC (Aspergillus fumigatus): 320 µg/mL (≈ 1580 µM); Activity (Aspergillus flavus): inactive; MFC (Aspergillus niger): 320 µg/mL (≈ 1580 µM); MIC (Aspergillus niger): 320 µg/mL (≈ 1580 µM); Activity (Aspergillus terreus): inactive; MIC (Aspergillus terreus): 320 µg/mL (≈ 1580 µM); MFC (Scedosporium boydii): 160 µg/mL (≈ 791 µM); MIC (Scedosporium boydii): 160 µg/mL (≈ 791 µM)
